Consider 14 compounds from ChEMBL document CHEMBL1144509, “Identification of some novel AHAS inhibitors via molecular docking and virtual screening approach” (Bioorg Med Chem, 2007).

Each structure is given as a SMILES string. Peptide text beside a SMILES is read from it.

The test system of experiment [1] is Brassica rapa subsp. oleifera. Description: Herbicidal activity against Brassica campestris L assessed as inhibition of rape root growth at 10 ug/ml. The experiment is classed as functional. The essentials: (§1)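 Rape seeds pre-soaked 4 h in distilled water, then set on filter paper in 6-cm dishes wetted with 2 ml test solution, usually 10 seeds per plate, duplicate plates. Germination in the dark for 72 h at 28 (±1) °C. Mean length of 10 roots measured. Percent inhibition calculated against distilled-water controls.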

The test system of experiment [2] is Brassica rapa subsp. oleifera. The experiment is described as follows: Herbicidal activity against Brassica campestris L assessed as inhibition of rape root growth at 100 ug/ml. The format is functional. Put shortly:
as §1

Experiment [3] is described as follows: Inhibition of Arabidopsis thaliana AHAS. The essentials:
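Purified recombinant plant AHAS. Colorimetric assay in 50 mM potassium phosphate pH 7.0 with 50 mM pyruvate, 1 mM thiamine diphosphate, 10 mM MgCl2 and 10 µM FAD, compounds given as emulsions, 30 min at 37 °C. Stopped with 10% H2SO4, then 60 °C for 15 min to convert acetolactate to acetoin. Acetoin developed with 0.5% creatine and 5% α-naphthol for 15 min at 60 °C, read at A525.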

For the compound `O=C(O)c1cc(-c2cc(C(=O)O)c3ccccc3n2)nc2ccccc12`, the inhibition at 10 µg/mL in experiment [1] came to 0%. In experiment [2], the inhibition at 100 µg/mL came out at 1.4%.

With `CC(O)C(NC(=O)OCC1c2ccccc2-c2ccccc21)C(=O)O` (stereo unspecified), the inhibition at 10 µg/mL in experiment [1] was 0%. The inhibition at 100 µg/mL in experiment [2] amounted to 25.7%.

For the compound `O=C(O)C(Cc1c[nH]c2ccccc12)NSc1ccccc1[N+](=O)[O-]` (stereo unspecified), the inhibition at 10 µg/mL in experiment [1] was determined as 60.5%. Besides, the affinity in experiment [3] corresponds to a Ki of 90.7 µM. Besides, the inhibition at 100 µg/mL in experiment [2] was found to be 74.8%.

Consider `O=C1/C(=C2\Nc3ccc(S(=O)(=O)O)cc3C2=O)Nc2ccc(S(=O)(=O)O)cc21` [INDIGOTINDISULFONATE], for which the inhibition at 10 µg/mL in experiment [1] came to 0%. The Ki in experiment [3] stood at 42.1 µM. In experiment [2], the inhibition at 100 µg/mL came out at 0%.

Turning to `O=C(NC(Cc1c[nH]cn1)C(=O)O)OCc1ccccc1` (stereo unspecified), in experiment [1], the inhibition at 10 µg/mL is 0%. Moreover, the inhibition at 100 µg/mL in experiment [2] is 0%.

With `O=C(O)Cc1cccc(CC(=O)O)c1`, the inhibition at 10 µg/mL in experiment [1] amounted to 0%. Also, the inhibition at 100 µg/mL in experiment [2] worked out at 2.6%.

For the compound `O=C(O)CC(NC(=O)OCc1ccccc1)C(=O)O` (stereo unspecified), in experiment [1], the inhibition at 10 µg/mL was 0%. Moreover, in experiment [2], the inhibition at 100 µg/mL is 0%.

With `O=C(O)c1cccc(F)c1C(=O)O`, the inhibition at 10 µg/mL in experiment [1] was found to be 0%. The inhibition at 100 µg/mL in experiment [2] is 0%.

Consider `N[C@@H](Cc1ccc(O)cc1)C(=O)N[C@@H](Cc1ccccc1)C(=O)O` (H-Tyr-Phe-OH), for which the inhibition at 10 µg/mL in experiment [1] was found to be 0%. Moreover, the inhibition at 100 µg/mL in experiment [2] stood at 0%.

For `O=C(O)c1ccc(SSc2ccc(C(=O)O)cn2)nc1`, in experiment [1], the inhibition at 10 µg/mL turned out to be 6%. Further, the Ki in experiment [3] came to 15.2 µM. Besides, in experiment [2], the inhibition at 100 µg/mL came out at 12.1%.

`CC(NC(=O)OCC1c2ccccc2-c2ccccc21)C(=O)O` (stereo unspecified): the inhibition at 10 µg/mL in experiment [1] stood at 0%. The inhibition at 100 µg/mL in experiment [2] worked out at 12.9%.

As for `NC(=O)CCC(NC(=O)OCC1c2ccccc2-c2ccccc21)C(=O)O` (stereo unspecified), in experiment [1], the inhibition at 10 µg/mL was found to be 0%. In experiment [2], the inhibition at 100 µg/mL amounted to 13.9%.

Take `O=C(O)C(Cc1ccc(O)cc1)NSc1ccccc1[N+](=O)[O-]` (stereo unspecified): the inhibition at 10 µg/mL in experiment [1] was found to be 0%. Moreover, in experiment [2], the inhibition at 100 µg/mL stood at 0%.

As for `NC(=O)CCC(NC(=O)OCc1ccccc1)C(=O)O` (stereo unspecified), the inhibition at 10 µg/mL in experiment [1] is 0%. Further, in experiment [2], the inhibition at 100 µg/mL came out at 6.3%.

One may read the inhibition as the relative decrease from the control value, in per cent. One may read the Ki as a measure of affinity in units of concentration, obtained from inhibition or displacement. Higher therefore signals weaker binding.
